According to ChEMBL document CHEMBL1123998, “Radioiodinated benzodiazepines: agents for mapping glial tumors” (J Med Chem, 1988):

Key:
Rattus norvegicus [1] = species: Rattus norvegicus; test: Radioligand binding in kidney tissue after 2 hr; type: functional
Outline: (§1)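 Male Sprague-Dawley rats (160–265 g) under light ether received 16–19 μCi ¹²⁵I-ligand in 0.20–0.25 mL 15:85 EtOH/PBS pH 6.0 via the femoral vein. They were decapitated at 5 min, 30 min, 2, 6 or 24 h, and tissues were weighed and gamma-counted. Results are % injected dose/g wet tissue, normalized to a 200-g rat; N = 5 per time point.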

[2] = biological target: Translocator protein (Rattus norvegicus) (UniProt P16257); test: Reduced radioligand binding following 30 min intravenous 10 mg/kg PK11195 in adrenal gland; type: functional, organism-based; set-up: dose 10 mg/kg
Sequence of Translocator protein (Rattus norvegicus) (P16257 whole entry, looked up): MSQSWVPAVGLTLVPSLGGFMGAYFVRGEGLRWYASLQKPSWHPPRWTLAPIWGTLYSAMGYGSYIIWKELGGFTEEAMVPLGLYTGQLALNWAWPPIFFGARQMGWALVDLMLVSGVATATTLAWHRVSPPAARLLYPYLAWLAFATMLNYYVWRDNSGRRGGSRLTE

Rattus norvegicus [3] = species: Rattus norvegicus; test: Radioligand binding in blood after 30 min; type: functional; outline: as §1
Rattus norvegicus [4] = species: Rattus norvegicus; test: Radioligand binding in brain tissue after 30 min; type: functional; outline: as §1
Rattus norvegicus [5] = species: Rattus norvegicus; test: Radioligand binding in adrenal gland after 5 min; type: functional; outline: as §1
[6] = biological target: Translocator protein (Rattus norvegicus) (UniProt P16257); test: Reduced radioligand binding following 30 min intravenous 10 mg/kg PK11195 in blood; type: functional, organism-based; set-up: dose 10 mg/kg
[7] = biological target: Translocator protein (Rattus norvegicus) (UniProt P16257); test: Reduced radioligand binding following 30 min intravenous 10 mg/kg PK11195 in lung tissue; type: functional, organism-based; set-up: dose 10 mg/kg
Rattus norvegicus [8] = species: Rattus norvegicus; test: Radioligand binding in thyroid tissue after 2 hr in rats given oral KI solution; type: functional, Thyroid gland
[9] = biological target: Translocator protein (Rattus norvegicus) (UniProt P16257); test: Reduced radioligand binding following 30 min intravenous 10 mg/kg PK11195 in adrenal tissue; type: functional, organism-based; set-up: dose 10 mg/kg; settings: at 10 mg/kg
Rattus norvegicus [10] = species: Rattus norvegicus; test: Radioligand binding in thyroid tissue after 2 hr; type: functional, Thyroid gland; outline: as §1
Rattus norvegicus [11] = species: Rattus norvegicus; test: (§2) Radioligand binding in brain tissue after 24 hr r; type: functional; outline: as §1
Rattus norvegicus [12] = species: Rattus norvegicus; test: as §2; type: functional; outline: as §1; remark: listed apart in the source
Rattus norvegicus [13] = species: Rattus norvegicus; test: Radioligand binding in heart tissue after 30 min; type: functional; outline: as §1
[14] = biological target: Translocator protein (Rattus norvegicus) (UniProt P16257); test: Reduced radioligand binding following 30 min intravenous 10 mg/kg PK11195 in kidney tissue; type: functional, organism-based; set-up: dose 10 mg/kg
Rattus norvegicus [15] = species: Rattus norvegicus; test: Radioligand binding in heart tissue after 24 hr r; type: functional; outline: as §1
Rattus norvegicus [16] = species: Rattus norvegicus; test: Radioligand binding in adrenal tissue after 24 hr r; type: functional; outline: as §1
Rattus norvegicus [17] = species: Rattus norvegicus; test: Radioligand binding in brain tissue after 5 min; type: functional; outline: as §1
[18] = biological target: GABA-A receptor; anion channel; test: Binding affinity for GABA-A benzodiazepine receptor of rat brain
Outline: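 Frozen rat brain (central receptor) and kidney (peripheral site) sections, 20 μm, were prewashed 3 × 5 min in 50 mM Tris pH 7.4 at 0 °C. They were incubated 90 min with 5 nM [³H]flunitrazepam plus graded competitor, with 1 μM PK 11195 defining nonspecific binding. Film autoradiography (10 days, ¹⁴C standards) was read by densitometry. Ki = IC50/(1+[L]/Kd), Kd 40 nM; N = 3.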

Rattus norvegicus [19] = species: Rattus norvegicus; test: Radioligand binding in kidney tissue after 6 hr; type: functional; outline: as §1
Rattus norvegicus [20] = species: Rattus norvegicus; test: Radioligand binding in thyroid tissue after 24 hr r; type: functional, Thyroid gland; outline: as §1
[21] = biological target: Translocator protein (Rattus norvegicus) (UniProt P16257); test: Reduced radioligand binding following 30 min intravenous 10 mg/kg PK11195 in brain tissue; type: functional, organism-based; set-up: dose 10 mg/kg
Rattus norvegicus [22] = species: Rattus norvegicus; test: Radioligand binding in blood after 2 hr; type: functional; outline: as §1
Rattus norvegicus [23] = species: Rattus norvegicus; test: Radioligand binding in kidney tissue after 24 hr r; type: functional; outline: as §1
Rattus norvegicus [24] = species: Rattus norvegicus; test: Radioligand binding in kidney tissue after 5 min; type: functional; outline: as §1
Rattus norvegicus [25] = species: Rattus norvegicus; test: Radioligand binding in thyroid tissue after 5 min; type: functional, Thyroid gland; outline: as §1
Rattus norvegicus [26] = species: Rattus norvegicus; test: Radioligand binding in heart tissue after 2 hr; type: functional; outline: as §1
[27] = biological target: Translocator protein (Rattus norvegicus) (UniProt P16257); test: Reduced radioligand binding following 30 min intravenous 10 mg/kg PK11195 in submaxillary gland; type: functional, organism-based; set-up: dose 10 mg/kg
Rattus norvegicus [28] = species: Rattus norvegicus; test: Radioligand binding in blood after 6 hr; type: functional; outline: as §1
Rattus norvegicus [29] = species: Rattus norvegicus; test: Radioligand binding in brain tissue after 2 hr; type: functional; outline: as §1
[30] = biological target: Translocator protein (Rattus norvegicus) (UniProt P16257); test: Reduced radioligand binding following 30 min intravenous 10 mg/kg PK11195 in heart tissue; type: functional, organism-based; set-up: dose 10 mg/kg
Rattus norvegicus [31] = species: Rattus norvegicus; test: Radioligand binding in kidney tissue after 30 min; type: functional; outline: as §1
Rattus norvegicus [32] = species: Rattus norvegicus; test: Radioligand binding in blood after 24 hr r; type: functional; outline: as §1
Rattus norvegicus [33] = species: Rattus norvegicus; test: Radioligand binding in thyroid tissue after 30 min; type: functional, Thyroid gland; outline: as §1
Rattus norvegicus [34] = species: Rattus norvegicus; test: Radioligand binding in blood after 5 min; type: functional; outline: as §1
Translocator protein = Translocator protein (Rattus norvegicus, UniProt P16257); test: Binding affinity for peripheral benzodiazepine receptor of rat kidney
Sequence of Translocator protein (P16257 whole entry, looked up): as above

Rattus norvegicus [35] = species: Rattus norvegicus; test: Radioligand binding in adrenal tissue after 2 hr; type: functional; outline: as §1
Rattus norvegicus [36] = species: Rattus norvegicus; test: Radioligand binding in heart tissue after 5 min; type: functional; outline: as §1
Rattus norvegicus [37] = species: Rattus norvegicus; test: Radioligand binding in adrenal gland after 30 min; type: functional; outline: as §1
Rattus norvegicus [38] = species: Rattus norvegicus; test: Radioligand binding in thyroid tissue after 6 hr; type: functional, Thyroid gland; outline: as §1
Rattus norvegicus [39] = species: Rattus norvegicus; test: Radioligand binding in heart tissue after 6 hr; type: functional; outline: as §1
Rattus norvegicus [40] = species: Rattus norvegicus; test: Radioligand binding in adrenal tissue after 6 hr; type: functional; outline: as §1

Molecule `CN1C(=O)CN=C(c2ccc(I)cc2)c2cc(Cl)ccc21` has an Activity (Rattus norvegicus [1]) of 0.51, a Distribution [2] of 1.74 and an Activity (Rattus norvegicus [3]) of 0.11. The Activity (Rattus norvegicus [4]) was 0.6, the Activity (Rattus norvegicus [5]) was 7.1 and the Distribution [6] was 0.16. It also gave a Distribution [7] of 0.58, a Change ([7]; at 10 mg/kg) of -46% and an Activity (Rattus norvegicus [8]) of 0.49. The Change [9] was -75%, the Activity (Rattus norvegicus [10]) was 4.26 and the Activity (Rattus norvegicus [11]) was 0.01. It also gave an Activity (Rattus norvegicus [12]) of 0.14, an Activity (Rattus norvegicus [13]) of 1.13 and a Distribution [14] of 0.74. The Change ([14]; at 10 mg/kg) was -35%, the Activity (Rattus norvegicus [15]) was 0.02 and the Activity (Rattus norvegicus [16]) was 0.05. The Activity (Rattus norvegicus [17]) was 1, the Ki [18] was > 1000 nM and the Activity (Rattus norvegicus [19]) was 0.21. The Activity (Rattus norvegicus [20]) was 10.85, the Distribution [21] was 0.69 and the Activity (Rattus norvegicus [22]) was 0.1. It also gave an Activity (Rattus norvegicus [23]) of 0.03, an Activity (Rattus norvegicus [24]) of 1.78 and an Activity (Rattus norvegicus [25]) of 3.27. The Activity (Rattus norvegicus [26]) was 0.5, the Distribution [27] was 0.74 and the Change ([27]; at 10 mg/kg) was -49%. For the same molecule, the Activity (Rattus norvegicus [28]) was 0.05, the Activity (Rattus norvegicus [29]) was 0.35 and the Distribution [30] was 0.76. The Change ([30]; at 10 mg/kg) was -34%, the Activity (Rattus norvegicus [31]) was 1.05 and the Activity (Rattus norvegicus [32]) was 0.01. The Activity (Rattus norvegicus [33]) was 2.25, the Activity (Rattus norvegicus [34]) was 0.22 and the Ki (Translocator protein) was 13.6 nM. It also gave an Activity (Rattus norvegicus [35]) of 2.38, an Activity (Rattus norvegicus [36]) of 2.18 and an Activity (Rattus norvegicus [37]) of 7.85. For the same molecule, the Activity (Rattus norvegicus [38]) was 11.85, the Activity (Rattus norvegicus [39]) was 0.19 and the Activity (Rattus norvegicus [40]) was 0.6.

With `CN1C(=O)CN=C(c2ccc(Cl)cc2)c2cc(Cl)ccc21` [RO-54864] the Ki [18] was > 1000 nM.

Work on `CN1C(=O)CN=C(c2ccc(Cl)cc2)c2cc(I)ccc21` yielded an Activity (Rattus norvegicus [1]) of 0.58, an Activity (Rattus norvegicus [3]) of 0.15 and an Activity (Rattus norvegicus [4]) of 0.46. The Activity (Rattus norvegicus [5]) was 4.85, the Activity (Rattus norvegicus [10]) was 5.57 and the Activity (Rattus norvegicus [11]) was 0.21. The Activity (Rattus norvegicus [12]) was 0.46, the Activity (Rattus norvegicus [13]) was 0.77 and the Activity (Rattus norvegicus [15]) was 0.25. The Activity (Rattus norvegicus [16]) was 0.42, the Activity (Rattus norvegicus [17]) was 0.75 and the Ki [18] was > 1000 nM. For the same molecule, the Activity (Rattus norvegicus [19]) was 0.59, the Activity (Rattus norvegicus [20]) was 17.2 and the Activity (Rattus norvegicus [22]) was 0.12. For the same molecule, the Activity (Rattus norvegicus [23]) was 0.25, the Activity (Rattus norvegicus [24]) was 1.1 and the Activity (Rattus norvegicus [25]) was 1.5. The Activity (Rattus norvegicus [26]) was 0.63, the Activity (Rattus norvegicus [28]) was 0.12 and the Activity (Rattus norvegicus [29]) was 0.41. For the same molecule, the Activity (Rattus norvegicus [31]) was 0.74, the Activity (Rattus norvegicus [32]) was 0.05 and the Activity (Rattus norvegicus [33]) was 4.42. For the same molecule, the Activity (Rattus norvegicus [34]) was 0.2, the Ki (Translocator protein) was 13.3 nM and the Activity (Rattus norvegicus [35]) was 1.84. The Activity (Rattus norvegicus [36]) was 1.15, the Activity (Rattus norvegicus [37]) was 3.63 and the Activity (Rattus norvegicus [38]) was 17.28. For the same molecule, the Activity (Rattus norvegicus [39]) was 0.57 and the Activity (Rattus norvegicus [40]) was 1.3.
